These results are taken from ChEMBL document CHEMBL1125444 (J Med Chem, 1992).

The target in experiment [1] is 5-hydroxytryptamine receptor 4 (Rattus norvegicus) (UniProt Q62758). The experiment is described as follows: Relaxation of carbachol induced contractions of rat tunica muscularis mucosae. A digest of the protocol:
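Rat esophagus tunica muscularis mucosae strips, equilibrated 30 min, then contracted isometrically with carbachol (3 μM) to a stable tonic plateau within 20 min. Test agent added cumulatively to relax the strip. Buffer held corticosterone acetate (30 μM), fluoxetine (1 μM) and pargyline (10 μM).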

Experiment [2] addresses T1, Serotonin 3 (5-HT3) receptor (Rattus norvegicus, UniProt P35563+Q9JJ16).
T1 sequence (P35563 whole entry): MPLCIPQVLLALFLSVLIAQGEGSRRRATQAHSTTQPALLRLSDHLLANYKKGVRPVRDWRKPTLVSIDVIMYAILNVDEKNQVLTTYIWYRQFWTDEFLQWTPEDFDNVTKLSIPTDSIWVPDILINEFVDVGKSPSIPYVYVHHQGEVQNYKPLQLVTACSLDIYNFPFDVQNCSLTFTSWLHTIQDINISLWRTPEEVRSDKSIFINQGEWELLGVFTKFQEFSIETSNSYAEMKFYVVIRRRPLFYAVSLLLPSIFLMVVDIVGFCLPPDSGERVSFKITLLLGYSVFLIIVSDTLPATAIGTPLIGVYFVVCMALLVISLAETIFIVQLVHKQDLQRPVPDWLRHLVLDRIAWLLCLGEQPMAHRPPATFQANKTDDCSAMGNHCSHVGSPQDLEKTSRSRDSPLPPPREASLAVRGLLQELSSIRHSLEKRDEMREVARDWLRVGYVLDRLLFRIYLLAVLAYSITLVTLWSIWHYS
T1 sequence (Q9JJ16 whole entry): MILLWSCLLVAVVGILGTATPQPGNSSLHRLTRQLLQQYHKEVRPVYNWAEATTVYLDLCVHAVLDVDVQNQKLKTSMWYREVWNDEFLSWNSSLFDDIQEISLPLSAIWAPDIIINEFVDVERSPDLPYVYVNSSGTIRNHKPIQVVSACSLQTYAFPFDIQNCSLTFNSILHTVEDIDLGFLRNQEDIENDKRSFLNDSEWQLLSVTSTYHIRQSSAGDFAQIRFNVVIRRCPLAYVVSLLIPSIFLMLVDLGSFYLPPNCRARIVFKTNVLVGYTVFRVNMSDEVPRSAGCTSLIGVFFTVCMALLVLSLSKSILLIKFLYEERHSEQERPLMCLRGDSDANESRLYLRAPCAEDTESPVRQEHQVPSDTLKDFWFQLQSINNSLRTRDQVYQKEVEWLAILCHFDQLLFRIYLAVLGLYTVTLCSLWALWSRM
The experiment is described as follows: Inhibition of [3H]GR-65630 binding to 5-hydroxytryptamine 3 receptor. In kind it is protein-complex assay.

The target in experiment [3] is Serotonin 1 (5-HT1) receptor (Rattus norvegicus, UniProt P28564+P30940+P19327+P28565). The experiment is described as follows: The ability to inhibit [3H]5-HT binding to 5-hydroxytryptamine 1 receptor in rat cortex.
In experiment [4] the target is Serotonin 2 (5-HT2) receptor (Rattus norvegicus, UniProt P30994+P08909+P14842). The experiment is described as follows: The ability to inhibit [3H]ketanserin binding to 5-hydroxytryptamine 2 receptor in rat whole brain.
Experiment [5] has as its target T1, Serotonin 3 (5-HT3) receptor. The experiment is described as follows: The ability to inhibit [3H]GR-65630 binding to 5-hydroxytryptamine 3 receptor in rat brain cortices. The experiment is classed as tissue-based. A digest of the protocol: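 Membranes from male rat brain cortices incubated with [3H]GR65630 (0.2 nM) as radioligand.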
For experiment [6], the target named is T2, Alpha-1A adrenergic receptor (Rattus norvegicus, UniProt P43140).
T2 sequence (P43140 whole entry): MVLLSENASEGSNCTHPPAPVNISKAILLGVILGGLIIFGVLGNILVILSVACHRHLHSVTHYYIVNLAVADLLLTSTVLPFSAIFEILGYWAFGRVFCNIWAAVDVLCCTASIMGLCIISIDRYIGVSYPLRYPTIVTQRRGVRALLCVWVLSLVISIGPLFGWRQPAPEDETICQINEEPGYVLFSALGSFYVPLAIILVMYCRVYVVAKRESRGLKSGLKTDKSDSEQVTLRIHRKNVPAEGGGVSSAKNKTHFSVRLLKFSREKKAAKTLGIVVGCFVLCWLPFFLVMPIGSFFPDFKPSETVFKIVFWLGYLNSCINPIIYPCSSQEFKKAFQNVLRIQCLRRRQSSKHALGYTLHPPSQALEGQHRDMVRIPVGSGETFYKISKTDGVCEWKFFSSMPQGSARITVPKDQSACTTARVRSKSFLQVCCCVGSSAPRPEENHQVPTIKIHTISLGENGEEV
The experiment is described as follows: The ability to inhibit [3H]prazosin binding to Alpha-1 adrenergic receptor in rat whole brain.

In experiment [7] the target is T3, Adrenergic receptor alpha-2 (Rattus norvegicus, UniProt P22086+P19328+P22909).
T3 sequence (P22086 whole entry): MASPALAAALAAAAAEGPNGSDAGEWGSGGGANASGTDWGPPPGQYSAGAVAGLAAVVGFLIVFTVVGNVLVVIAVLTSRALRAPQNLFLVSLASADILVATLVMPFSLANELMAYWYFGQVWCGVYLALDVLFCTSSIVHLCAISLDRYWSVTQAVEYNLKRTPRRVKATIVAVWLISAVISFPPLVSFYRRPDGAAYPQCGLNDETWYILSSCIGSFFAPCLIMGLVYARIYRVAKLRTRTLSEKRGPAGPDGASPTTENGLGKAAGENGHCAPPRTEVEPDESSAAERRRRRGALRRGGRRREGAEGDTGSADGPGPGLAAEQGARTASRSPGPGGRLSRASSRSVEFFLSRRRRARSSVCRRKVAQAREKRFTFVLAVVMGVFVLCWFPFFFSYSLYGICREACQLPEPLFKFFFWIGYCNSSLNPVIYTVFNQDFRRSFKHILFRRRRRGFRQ
T3 sequence (P19328 whole entry): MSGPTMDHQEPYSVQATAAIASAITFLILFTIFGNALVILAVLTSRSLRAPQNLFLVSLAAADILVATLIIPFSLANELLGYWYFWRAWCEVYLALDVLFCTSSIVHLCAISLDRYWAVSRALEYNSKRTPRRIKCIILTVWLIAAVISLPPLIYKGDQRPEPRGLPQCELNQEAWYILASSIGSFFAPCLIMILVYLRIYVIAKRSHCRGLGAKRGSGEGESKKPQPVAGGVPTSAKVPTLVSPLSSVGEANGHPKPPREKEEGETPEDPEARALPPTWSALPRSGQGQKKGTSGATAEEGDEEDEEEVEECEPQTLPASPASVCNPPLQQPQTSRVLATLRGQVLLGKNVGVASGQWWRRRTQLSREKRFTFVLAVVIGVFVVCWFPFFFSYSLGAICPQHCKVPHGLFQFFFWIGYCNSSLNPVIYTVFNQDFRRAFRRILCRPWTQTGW
T3 sequence (P22909 whole entry): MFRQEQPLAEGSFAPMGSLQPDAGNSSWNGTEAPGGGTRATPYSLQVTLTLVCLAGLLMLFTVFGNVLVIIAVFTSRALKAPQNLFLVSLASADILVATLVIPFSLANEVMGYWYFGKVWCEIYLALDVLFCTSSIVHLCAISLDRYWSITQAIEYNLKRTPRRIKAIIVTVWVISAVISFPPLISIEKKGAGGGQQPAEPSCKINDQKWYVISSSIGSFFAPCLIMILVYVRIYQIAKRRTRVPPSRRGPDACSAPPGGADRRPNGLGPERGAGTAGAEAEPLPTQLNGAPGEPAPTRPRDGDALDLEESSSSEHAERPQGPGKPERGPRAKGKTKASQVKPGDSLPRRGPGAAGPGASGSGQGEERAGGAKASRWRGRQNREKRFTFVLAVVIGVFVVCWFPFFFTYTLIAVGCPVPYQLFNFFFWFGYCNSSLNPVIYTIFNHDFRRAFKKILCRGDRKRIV
The experiment is described as follows: The ability to inhibit [3H]rauwolscine binding to alpha-2 adrenergic receptor in rat cortex.

Another experiment has as its target Adrenergic receptor beta (Rattus norvegicus, UniProt P18090+P10608+P26255). The experiment is described as follows: The ability to inhibit [3H]dihydroalprenolol prenolol binding to Beta adrenergic receptor in rat whole brain.
In a further experiment the target is D(1A) dopamine receptor (Rattus norvegicus, UniProt P18901). The experiment is described as follows: The ability to inhibit [3H]-SCH- 23390 binding to Dopamine receptor D1 in rat striata.
Sequence of D(1A) dopamine receptor (P18901 whole entry): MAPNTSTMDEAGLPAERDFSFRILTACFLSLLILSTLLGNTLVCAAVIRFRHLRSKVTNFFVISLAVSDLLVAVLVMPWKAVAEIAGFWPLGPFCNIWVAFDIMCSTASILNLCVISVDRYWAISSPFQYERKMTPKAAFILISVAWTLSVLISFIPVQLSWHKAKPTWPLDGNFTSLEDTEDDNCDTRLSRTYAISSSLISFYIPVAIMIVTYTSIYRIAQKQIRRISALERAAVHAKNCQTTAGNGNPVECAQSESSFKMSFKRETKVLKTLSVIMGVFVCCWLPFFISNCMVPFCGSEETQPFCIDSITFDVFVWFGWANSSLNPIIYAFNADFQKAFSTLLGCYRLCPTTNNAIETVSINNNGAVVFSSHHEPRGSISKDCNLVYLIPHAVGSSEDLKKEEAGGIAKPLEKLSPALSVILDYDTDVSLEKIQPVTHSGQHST
In the next experiment the target is D(2) dopamine receptor (Rattus norvegicus, UniProt P61169). The experiment is described as follows: The ability to inhibit [3H]domperidone binding to dopamine receptor D2 in rat striata.
Sequence of D(2) dopamine receptor (P61169 whole entry): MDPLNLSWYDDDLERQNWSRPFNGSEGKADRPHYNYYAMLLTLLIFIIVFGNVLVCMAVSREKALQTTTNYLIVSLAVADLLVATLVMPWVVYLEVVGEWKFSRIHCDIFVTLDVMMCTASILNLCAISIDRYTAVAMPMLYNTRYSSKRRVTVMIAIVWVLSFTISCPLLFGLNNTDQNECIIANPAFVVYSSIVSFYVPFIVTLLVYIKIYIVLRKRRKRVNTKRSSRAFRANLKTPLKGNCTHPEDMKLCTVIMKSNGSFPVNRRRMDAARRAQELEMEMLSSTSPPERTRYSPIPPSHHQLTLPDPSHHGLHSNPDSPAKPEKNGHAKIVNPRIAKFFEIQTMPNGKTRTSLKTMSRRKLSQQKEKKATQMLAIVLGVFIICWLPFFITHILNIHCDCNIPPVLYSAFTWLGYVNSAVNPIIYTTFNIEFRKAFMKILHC
Experiment [8] in a line: %E relative to serotonin is 100%. In kind it is functional.

Sequence of 5-hydroxytryptamine receptor 4 (Rattus norvegicus) (Q62758 whole entry): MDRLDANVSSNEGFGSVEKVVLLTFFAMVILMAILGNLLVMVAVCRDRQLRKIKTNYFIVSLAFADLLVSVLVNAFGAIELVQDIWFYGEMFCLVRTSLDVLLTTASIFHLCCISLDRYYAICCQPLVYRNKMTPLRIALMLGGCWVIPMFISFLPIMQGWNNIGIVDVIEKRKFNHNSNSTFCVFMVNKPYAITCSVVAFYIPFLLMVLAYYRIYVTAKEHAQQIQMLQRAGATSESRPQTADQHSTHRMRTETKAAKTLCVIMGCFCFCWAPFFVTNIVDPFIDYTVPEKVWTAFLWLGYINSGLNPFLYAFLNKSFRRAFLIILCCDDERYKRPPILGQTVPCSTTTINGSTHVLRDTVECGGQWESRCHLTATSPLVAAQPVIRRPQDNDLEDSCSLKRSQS

Take `O=C(NC1CCN2CCCC12)c1ccccc1` (centres undefined): the ED50 in [1] is above 10000 nM. The Ki in experiment [2] was above 200 nM.

`CCOc1cc(N)c(Cl)cc1C(=O)NCC1CCN2CCCC12` (centres undefined) returned an ED50 in [1] of 1380 nM. Moreover, the Ki in experiment [2] came out at 25 nM.

`COc1cc(N)c(Cl)cc1C(=O)NC[C@H]1CCN2CCC[C@H]12` returned an ED50 in experiment [1] of 323 nM. The compound further came in with a Ki in experiment [2] of 66 nM.

For the compound `CC(C)n1c(=O)n(C(=O)CC2CC3CCC(C2)N3C)c2ccccc21` (centres undefined), the Ki (in experiment [3]; in experiment [4]; in experiment [5]; in experiment [6]; in experiment [7]; at Adrenergic receptor beta) was above 10 µM throughout. The Ki on D(1A) dopamine receptor and on D(2) dopamine receptor was above 10 µM each time. The same compound yielded an ED50 in [1] of 40.2 nM. This compound had an E in [8] above 111%.

As to `NCCc1c[nH]c2ccc(O)cc12`, the ED50 in [1] turned out to be 16 nM.

As for `COc1cc(N)c(Cl)cc1C(=O)NC[C@@H]1CCN2CCC[C@@H]12` (relative stereo), the Ki in experiment [3] is above 10 µM; in experiment [4], above 10 µM; in [2], 152 nM; in [6], above 10 µM; in experiment [7], above 10 µM; at Adrenergic receptor beta, above 10 µM. The inhibition constant Ki at D(1A) dopamine receptor and on D(2) dopamine receptor was above 10 µM in each case. Moreover, the ED50 in [1] is 23 nM. In [8], this compound showed an E of 93%.

For `COc1cc(N)c(Cl)cc1C(=O)NCC1CCN2CCCC12` (stereo in doubt; 1A) [listing 1 of 2 here], in [2], the affinity corresponds to a Ki of 104 nM.

The compound `COc1cc(N)c(Cl)cc1C(=O)NCC1CCN2CCCC12` (stereo in doubt; 1A) [listing 2 of 2 here] showed an ED50 in [1] of 64 nM.

`COc1cc(N)c(Cl)cc1C(=O)NCC1CCN2CCCC12` (stereo in doubt; 1E) [listing 1 of 2 here] showed an inhibitory constant (Ki) in [2] of 278 nM.

In the case of `COc1cc(N)c(Cl)cc1C(=O)NCC1CCN2CCCC12` (stereo in doubt; 1E) [listing 2 of 2 here], in [1], the ED50 came out at 280 nM.

In the case of `COc1cc(N)c(Cl)cc1C(=O)NC1CCN2CCCC12` (stereo in doubt; 1F) [listing 1 of 2 here], affinity in [2] was put at a Ki of 14 nM.

Take `COc1cc(N)c(Cl)cc1C(=O)NC1CCN2CCCC12` (stereo in doubt; 1F) [listing 2 of 2 here]: in experiment [1], the ED50 was 187 nM.

`CCOc1cc(N)c(Cl)cc1C(=O)NC1CCN2CCCC12` (stereo in doubt; 1G) [listing 1 of 2 here] had a Ki in [2] of 8 nM.

Take `CCOc1cc(N)c(Cl)cc1C(=O)NC1CCN2CCCC12` (stereo in doubt; 1G) [listing 2 of 2 here]: the ED50 in experiment [1] was determined as 2270 nM.

For `COc1cc(N)c(Cl)cc1C(=O)NC1CCN2CCCC12` (stereo in doubt; 1J) [listing 1 of 2 here], the Ki in [2] was determined as 96 nM.

The compound `COc1cc(N)c(Cl)cc1C(=O)NC1CCN2CCCC12` (stereo in doubt; 1J) [listing 2 of 2 here] yielded an ED50 in experiment [1] of 3450 nM.

In turn, `CCOc1cc(N)c(Cl)cc1C(=O)NC1CCN2CCCC12` (stereo in doubt; 1K) [listing 1 of 2 here] returned a Ki in experiment [2] of 99 nM.

Regarding `CCOc1cc(N)c(Cl)cc1C(=O)NC1CCN2CCCC12` (stereo in doubt; 1K) [listing 2 of 2 here], in experiment [1], the ED50 was above 10000 nM.

On to `COc1cc(N)c(Cl)cc1C(=O)N[C@H]1CN2CCC1CC2` [(R)ZACOPRIDE], for which the inhibition constant (Ki) was above 10 µM in experiment [3]; 0.415 µM in experiment [4]; 8 nM in experiment [2]; above 10 µM in [6]; above 10 µM in [7]; above 10 µM at Adrenergic receptor beta. For the same compound, the Ki at D(1A) dopamine receptor and at D(2) dopamine receptor was above 10 µM in each case. Further, the ED50 in experiment [1] came to 505 nM. In addition, in experiment [8], the E came out at 96%.

Regarding `COc1cc(N)c(Cl)cc1C(=O)NC1CCN(CCCOc2ccc(F)cc2)CC1OC` (centres undefined) [CISAPRIDE], the Ki was above 10 µM in experiment [3], 0.03 µM in experiment [6], above 10 µM on Adrenergic receptor beta and 1.7 µM on D(1A) dopamine receptor. Besides, the ED50 in experiment [1] was found to be 54.7 nM. In addition, in experiment [8], the E was 105%.

Take `CCN(CC)CCNC(=O)c1cc(Cl)c(N)cc1OC` [METOCLOPRAMIDE]: in [1], the ED50 stood at 24100 nM. In experiment [2], this compound yielded a Ki of 240 nM.

`COc1cc(N)c(Cl)cc1C(=O)NC1CCN2CCCC1C2` (centres undefined) [RENZAPRIDE] showed an ED50 in experiment [1] of 44 nM. Besides, the inhibition constant (Ki) (in experiment [6]; in experiment [7]; on Adrenergic receptor beta; on D(1A) dopamine receptor; at D(2) dopamine receptor) was above 10 µM each time. The E in [8] was found to be 98%.

By Ki is commonly meant the equilibrium dissociation constant of an inhibitor or competing ligand from its target. Read a high Ki as lower affinity.
